Dyrk1A ADPGlo: Dyrk1A (rat) kinase inhibition. Q63470. ADP-Glo luminescence, NFATc1 peptide. 310,000 compounds, 0.43% hits. inhibition, % at 12.5 µM; in the data active = inhibition above about 50%
CAL PDZ FP-1: blocks peptide binding to human CAL PDZ domain | Q9HD26 | purified CAL PDZ, TMR-peptide fluorescence polarization, 1 h | inhibition, % at 20 µM | 330,000 compounds, 0.02% hits | AID 504414;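 active = highest replicate inhibition of at least 40%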
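Test system: purified CerCALP PDZ construct; Compound dosing: one concentration, 20 µM compound; Also added: TMR-labelled reporter peptide T*-PRC34 bound in PDZ groove; Read-out: inhibition from polarization loss; Controls: unlabelled peptide and DMSO controls; Signal: FP readout, S and P plane fluorescence; Incubation: 1 h at RT.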
CAL PDZ FP-2: inhibitors of human CAL PDZ peptide binding; Q9HD26; purified CAL PDZ, TMR-peptide fluorescence polarization, 1 h; inhibition, % at 24.9 µM; 300,000 compounds, 0.92% hits; AID 602252;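 active = mean inhibition of at least 30% with at least half of replicates also reaching 30%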
ARNT-TACC3 inh: disruptors of human ARNT/TACC3 interaction; AID 623870; AlphaScreen His-ARNT PAS-B/GST-TACC3 binding, luminescence; TACC3 fragment carries E629A point mutation; Q9Y6A5; 390,000 compounds, 0.66% hits; inhibition, % at 9.99 µM;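 active = mean inhibition of replicates at least 50% and at least half of replicates each reaching 50%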
ARNT Alpha ctr: AlphaScreen artifact in ARNT/TACC3 counter-screen. shares compounds with ARNT-TACC3 inh. His-ARNT PASB-GST AlphaScreen artifact counter-screen, luminescence. AC50, µM (doses to about 68 µM). 1,200 compounds, 50% hits;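 active = every separate test run was called active for a drop in luminescence, with AC50 within twice the top valid dose, actives reach about 71 µM in these data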
Of the large screens only hits and unclear results are named; the others gave an inactive call (follow-up assays come after a bar, where shown). Rows were chosen to be rich in hits. Some 1.4% of all compounds tested hit in one or more screens of this group.

COCc1cn(CC[C@H]2CC[C@H](NC(=O)c3ccc(F)cc3)[C@H](CO)O2)nn1	none (no result: Dyrk1A ADPGlo, CAL PDZ FP-1, CAL PDZ FP-2)
Oc1cccc(CN2CCOCC2)c1O	ARNT-TACC3 inh 15 | ARNT Alpha ctr inactive
O=C(NCC1CCCCC1)c1cc(-c2ccccc2)on1	none (no result: Dyrk1A ADPGlo, CAL PDZ FP-1, CAL PDZ FP-2, ARNT-TACC3 inh) | ARNT Alpha ctr inactive
O=C(N[C@@H]1CC[C@@H](CCn2cc(-c3ccccn3)nn2)O[C@H]1CO)c1ccccc1	ARNT-TACC3 inh 74 (no result: Dyrk1A ADPGlo, CAL PDZ FP-1, CAL PDZ FP-2) | ARNT Alpha ctr 41µM
O=C(Nc1nnc(C2=COCCO2)o1)c1cccc(Br)c1	none (no result: CAL PDZ FP-2, ARNT-TACC3 inh)
O=C(N[C@H]1CC[C@H](CCn2cc(-c3ccccn3)nn2)O[C@@H]1CO)c1ccc(F)cc1	ARNT-TACC3 inh 59 (no result: Dyrk1A ADPGlo, CAL PDZ FP-1, CAL PDZ FP-2) | ARNT Alpha ctr 59µM
COc1ccc(C(=O)NCC(=O)N/N=C/c2cccnc2)cc1OC	none
CCCCNC(=O)c1cc(-c2ccccc2)on1	none (no result: Dyrk1A ADPGlo, CAL PDZ FP-1, CAL PDZ FP-2, ARNT-TACC3 inh) | ARNT Alpha ctr inactive
CC(C)C(CCNCc1ccccn1)c1ccc(Cl)cc1 (configuration not stated)	none
O=C(NCc1ccccn1)c1c(-c2ccccc2)sc2ccccc12	ARNT-TACC3 inh 59 | ARNT Alpha ctr inactive
COC(=O)C(CC#Cc1ccc2c(c1)[C@]1(C(=O)N2)[C@H](c2ccc(O)cc2)N2[C@H](c3ccccc3)[C@H](c3ccccc3)OC(=O)[C@H]2[C@@H]1C(=O)N1CCCCCCC1)C(=O)OC	ARNT-TACC3 inh 68 (no result: Dyrk1A ADPGlo, CAL PDZ FP-1, CAL PDZ FP-2) | ARNT Alpha ctr inactive
Cc1ccc(C)c(NC(=O)CSc2n[nH]c(-c3ccccn3)n2)c1	ARNT-TACC3 inh 77 (no result: CAL PDZ FP-2) | ARNT Alpha ctr 10µM
C[C@H](CO)N1C[C@H](C)[C@@H](CN(C)C(=O)Cc2ccncc2)Oc2cc(C3=CCCCC3)ccc2S1(=O)=O	none (no result: Dyrk1A ADPGlo, CAL PDZ FP-1, CAL PDZ FP-2)
O=C(N/N=C/C=C/c1ccco1)c1cnccn1	ARNT-TACC3 inh 62 (no result: CAL PDZ FP-2) | ARNT Alpha ctr inactive
COC(=O)C[C@@H]1CC[C@@H]2[C@@H](COc3ccc(NC(=O)Nc4cc(C)cc(C)c4)cc3C(=O)N2C)O1	none (no result: Dyrk1A ADPGlo, CAL PDZ FP-1, CAL PDZ FP-2)
COc1cccc(NC(=O)CN(C)C(=O)Cc2n[nH]c(=O)c3ccccc23)c1	none (no result: CAL PDZ FP-2)
CN1C(=O)c2cc(NS(=O)(=O)c3cccc(F)c3)ccc2OC[C@@H]2O[C@@H](CC(=O)O)CC[C@@H]21	none (no result: Dyrk1A ADPGlo, CAL PDZ FP-1, CAL PDZ FP-2)
Cc1ccc(NC(=O)c2ccc(S(=O)(=O)N3CCCCCC3)cc2)nc1	none
C[C@H]1CN([C@@H](C)CO)C(=O)c2cc(NC(=O)Cc3ccccc3)ccc2O[C@H]1CN(C)Cc1ccc(C(=O)O)cc1	none (no result: Dyrk1A ADPGlo, CAL PDZ FP-1, CAL PDZ FP-2)
O=C(N[C@@H]1CC[C@H](CCn2cc(-c3ccccn3)nn2)O[C@H]1CO)c1ccncc1	ARNT-TACC3 inh 57 (no result: Dyrk1A ADPGlo, CAL PDZ FP-1, CAL PDZ FP-2) | ARNT Alpha ctr 31µM
O=C(N[C@H]1CC[C@@H](CCn2cc(-c3ccccn3)nn2)O[C@H]1CO)c1ccccc1	ARNT-TACC3 inh 81 (no result: Dyrk1A ADPGlo, CAL PDZ FP-1, CAL PDZ FP-2) | ARNT Alpha ctr 33µM
Cc1c(C(=O)N2CCOCC2)c(S(=O)(=O)Nc2cccc(F)c2)c(C)n1C	none
CN(Cc1ccccc1C#N)S(=O)(=O)c1cccs1	none (no result: CAL PDZ FP-2)
CC(C)N(C(C)C)S(=O)(=O)c1ccc(NN)nc1	none
COC(=O)c1c(N2C(=O)[C@H]3[C@@H](C2=O)[C@]2(C(=O)Nc4c2ccc(C)c4C)N2CCC[C@@H]32)sc(C)c1C	none
CN(C)C(=O)C[C@H]1C[C@H]2c3cc(NC(=O)C4CCC4)ccc3O[C@H]2[C@H](CO)O1	none (no result: Dyrk1A ADPGlo, CAL PDZ FP-1, CAL PDZ FP-2)
O=C(NCCN1CCCCC1)c1cc(-c2ccccc2)on1	none (no result: Dyrk1A ADPGlo, CAL PDZ FP-1, CAL PDZ FP-2, ARNT-TACC3 inh) | ARNT Alpha ctr inactive
Cc1noc(C)c1NC(=O)N(C)C[C@@H]1Oc2ccc(N(C)C)cc2CC(=O)N([C@@H](C)CO)C[C@@H]1C	none (no result: Dyrk1A ADPGlo, CAL PDZ FP-1, CAL PDZ FP-2)
CS(=O)(=O)c1cccc(C(=O)Nc2nnc(C3=COCCO3)o2)c1	ARNT-TACC3 inh 59 | ARNT Alpha ctr inactive
COc1ccc(NC(=O)Nc2ccc3c(c2)C(=O)N([C@@H](C)CO)C[C@H](C)[C@@H](CN(C)C(=O)Nc2ccc(C(F)(F)F)cc2)OCCCC[C@H](C)O3)cc1	none (no result: Dyrk1A ADPGlo, CAL PDZ FP-1, CAL PDZ FP-2)
c1ccc(-c2nnc(Nc3nc(-c4ccccn4)nnc3-c3ccccc3)s2)cc1	none (no result: Dyrk1A ADPGlo, CAL PDZ FP-1, CAL PDZ FP-2, ARNT-TACC3 inh) | ARNT Alpha ctr 4.1µM
CCN(CC)C(=O)[C@H]1C[C@H](CC(=O)NCc2ccc(OC)c(OC)c2)C(=O)N2CCc3c([nH]c4ccc(Cl)cc34)[C@]12C	ARNT-TACC3 inh 27 (no result: Dyrk1A ADPGlo) | ARNT Alpha ctr inactive
O=C(CSc1ccc2nnc(-c3ccccc3)n2n1)NCc1ccco1	none
CCOc1ccc2nc(SCC(=O)c3ccc(C)s3)sc2c1	none (no result: ARNT-TACC3 inh)
CCOc1ccc(Cl)cc1C(c1c(C)[nH][nH]c1=O)c1c(C)[nH][nH]c1=O	ARNT-TACC3 inh active | ARNT Alpha ctr inactive
CC(=O)NC(c1ccccc1)c1cc([N+](=O)[O-])c2cccnc2c1O (configuration not stated)	none (no result: Dyrk1A ADPGlo)
O=C(NCCCO)c1cc(-c2ccccc2)on1	none (no result: Dyrk1A ADPGlo, CAL PDZ FP-1, CAL PDZ FP-2, ARNT-TACC3 inh) | ARNT Alpha ctr inactive
